The record followed here is ChEMBL document CHEMBL1121816, “Adrenoceptor blocking agents. Compounds related to metoprolol” (1981).

The species named for assay [1] is Felis catus. Briefly: Antagonistic effect of compound on peripheral vascular resistance was measured as KB in cats. In kind it is functional. In short, it runs like this: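 Reserpinized (5 mg/kg, 18 h prior), pentobarbital-anesthetized, vagotomized, ventilated cats. One hind leg perfused with the animal's own blood via the femoral artery at a constant flow above 10 mL/min; resistance read as perfusion pressure. Compound infused iv for 10 min in five stepwise concentrations, each followed by ia isoprenaline at about 80%-maximal dose. KB assumes competitive antagonism.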

Assay [2] concerns the target Beta-1 adrenergic receptor (Homo sapiens) (UniProt P08588). In words: Agonistic effect of compound against beta-1-adrenergic receptor given as geometric mean (KA) of effect on heart rate. In kind it is functional. Conditions: Felis catus. In short, it runs like this: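 Cats of either sex (2.6–3.2 kg), starved 24 h, given reserpine 5 mg/kg 18 h before; pentobarbital 30 mg/kg ip, then 0.1 mg/min/kg infusion; ventilated, bilaterally vagotomized. Heart rate triggered from carotid pressure. Compound infused iv for 10 min at 1.0 mL/min in five rising concentrations. KA taken as the dose giving a semimaximal heart-rate increase.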

Assay [3] shares this target. In words: Intrinsic activity of compound against beta-1-adrenergic receptor given as percent of maximal heart rate by iv injection of supramaximal doses of isoprenaline (IPR). It counts as functional, organism-based. Conditions: Felis catus.

Sequence of Beta-1 adrenergic receptor (Homo sapiens) (P08588 whole entry, looked up, the tested form may be a part): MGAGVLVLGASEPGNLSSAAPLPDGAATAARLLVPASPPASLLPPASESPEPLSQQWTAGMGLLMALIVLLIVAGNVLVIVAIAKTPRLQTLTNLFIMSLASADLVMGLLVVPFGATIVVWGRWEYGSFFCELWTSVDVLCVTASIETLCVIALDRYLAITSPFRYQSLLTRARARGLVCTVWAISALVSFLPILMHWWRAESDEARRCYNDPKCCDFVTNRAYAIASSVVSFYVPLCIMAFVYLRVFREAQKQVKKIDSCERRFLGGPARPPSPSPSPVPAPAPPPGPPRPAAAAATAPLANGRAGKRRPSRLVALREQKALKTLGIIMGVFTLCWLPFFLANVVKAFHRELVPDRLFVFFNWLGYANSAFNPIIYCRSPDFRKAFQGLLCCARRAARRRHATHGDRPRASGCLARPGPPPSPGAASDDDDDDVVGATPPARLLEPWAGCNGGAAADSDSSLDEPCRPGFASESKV

In the case of `COCCc1ccc(OCC(O)CNC(C)C)cc1.Cl` (stereo unspecified), the KB in assay [1] is 0.87 µM/kg. Same read-out and setting: next, `Cc1ccc(OCCC(O)CNC(C)C)cc1.Cl` (stereo unspecified): 1.82 µM/kg.

The molecule `COc1ccc(OCC(O)CNC(C)C)cc1.Cl` (stereo unspecified) displayed a KA in assay [2] of 0.119 µM/kg. Besides, the KB in assay [1] was determined as 3.42 µM/kg. Moreover, in assay [3], the Intrinsic activity came out at 81.2%. `COCCc1ccc(C(O)CNC(C)C)cc1.Cl` (stereo unspecified) registered a KA in assay [2] of 0.536 µM/kg. This molecule registered a KB in assay [1] of 23.6 µM/kg. The Intrinsic activity in assay [3] is 22.5%. Turning to `COCc1ccc(CC(O)CNC(C)C)cc1.Cl` (stereo unspecified), in assay [1], the KB was 6.1 µM/kg.

Turning to `COc1ccc(CCC(O)CNC(C)C)cc1.Cl` (stereo unspecified), in assay [1], the KB was 30.8 µM/kg. The molecule further had an Intrinsic activity in assay [3] of 4.5%.
